{"data": "Published values gathered from unrelated publications", "target": "Phosphorylase b kinase gamma catalytic chain, skeletal muscle/heart isoform (PHKG1, Homo sapiens, UniProt Q16816)", "note": "Each line is one published result; the experiments were not run side by side."}
{"SMILES": "O=C(NCCCN1CCOCC1)c1ccc(Nc2nccc(-c3cc4ccccc4s3)n2)cc1", "read-out": "binding", "method": "competition with immobilised ligand", "tested at": "1 µM", "remaining binding": "49%"}
{"SMILES": "O=C(NCC1CCOCC1)c1n[nH]cc1NC(=O)c1c(F)cccc1F", "read-out": "binding", "method": "competition with immobilised ligand", "tested at": "1 µM", "remaining binding": "100%"}
{"SMILES": "COc1cnc(Nc2cccc(S(N)(=O)=O)c2)nc1N1CCN(c2ccccc2)CC1", "read-out": "binding", "method": "competition with immobilised ligand", "tested at": "1 µM", "remaining binding": "97%"}
{"SMILES": "CCC(=N\\O)/C(C)=C/c1ccc(F)cc1", "read-out": "cell-free assay", "method": "competition with immobilised ligand", "tested at": "1 µM", "remaining binding": "100%"}
{"SMILES": "Cc1cnn2ncc(-c3ccnc(N(C)C)n3)c2c1", "read-out": "binding", "tested at": "1 µM", "remaining binding": "85%"}
{"SMILES": "CC1=C(C#N)C(c2ccc3c(c2)c(NC(=O)c2ccccc2C)nn3C)C(C#N)=C(C)N1", "read-out": "cell-free assay", "method": "competition with immobilised ligand", "tested at": "1 µM", "remaining binding": "91%"}
{"SMILES": "Nc1ncc2c(n1)-c1c([nH]c3ccc(C#CC4CC4)cc13)CCCC2", "read-out": "binding", "method": "competition with immobilised ligand", "tested at": "1 µM", "remaining binding": "93%"}
{"SMILES": "c1cnn2ncc(-c3ccnc(N4CCC45COC5)n3)c2c1", "read-out": "binding", "tested at": "1 µM", "remaining binding": "85%"}
{"SMILES": "CC(=O)C1=C(C)N(c2cccc(C(F)(F)F)c2)C(=O)N[C@@H]1c1ccc(C#N)nc1", "read-out": "cell-free assay", "method": "competition with immobilised ligand", "tested at": "1 µM", "remaining binding": "100%"}
{"SMILES": "O=C(c1ccc(Nc2ncc(Cl)c(-c3ccc(Cl)s3)n2)cc1)N1CCC(N2CCCC2)CC1", "read-out": "binding", "method": "competition with immobilised ligand", "tested at": "1 µM", "remaining binding": "85%"}
{"SMILES": "COc1ncc2cc3ccccc3nc2c1C#N", "read-out": "cell-free assay", "method": "competition with immobilised ligand", "tested at": "5 µM", "remaining binding": "83%"}
{"SMILES": "N[C@H]1CCN(c2nccc(-c3cnn4ncccc34)n2)C1", "read-out": "binding", "tested at": "1 µM", "remaining binding": "84%"}
{"SMILES": "Cc1cnc(Nc2ccc(C(=O)N3CCC(N4CCCC4)CC3)cc2)nc1-c1cc2ccccc2s1", "read-out": "binding", "method": "competition with immobilised ligand", "tested at": "1 µM", "remaining binding": "54%"}
{"SMILES": "FC(F)(F)Oc1cccc(-c2cnc3ccc(-c4ccncc4)nn23)c1", "read-out": "cell-free assay", "method": "competition with immobilised ligand", "tested at": "5 µM", "remaining binding": "43%"}
{"SMILES": "C[C@H]1CCN(c2nccc(-c3cnn4ncccc34)n2)C1", "read-out": "binding", "tested at": "1 µM", "remaining binding": "100%"}
{"SMILES": "O=C(NCc1ncc(C(F)(F)F)cc1Cl)c1ccc2c(c1)C1(CCS(=O)(=O)CC1)[C@@H](C1CC1)N2S(=O)(=O)c1ccc(F)cc1", "read-out": "cell-free assay", "method": "competition with immobilised ligand", "tested at": "1 µM", "remaining binding": "100%"}
{"SMILES": "COc1cnc(Nc2cccc(S(N)(=O)=O)c2)nc1N1CCN(c2ccccc2)C(=O)C1", "read-out": "binding", "method": "competition with immobilised ligand", "tested at": "1 µM", "remaining binding": "100%"}
{"SMILES": "CC1CCCN1c1nccc(-c2cnn3ncccc23)n1 (stereo not shown)", "read-out": "binding", "tested at": "1 µM", "remaining binding": "100%"}
{"SMILES": "CO[C@H]1CC[C@H](CNc2ccc(S(=O)(=O)NC(=O)c3ccc(N4CCN(CC5=C(c6ccc(Cl)cc6)CC(C)(C)CC5)CC4)cc3Oc3cnc4[nH]ccc4c3)cc2[N+](=O)[O-])CC1", "read-out": "cell-free assay", "method": "competition with immobilised ligand", "tested at": "1 µM", "remaining binding": "100%"}
{"SMILES": "COc1ccnn2ncc(-c3ccnc(N(C)C)n3)c12", "read-out": "binding", "tested at": "1 µM", "remaining binding": "100%"}
{"SMILES": "CCCOc1ccc([C@@H]2[C@@H](C(=O)O)[C@H](c3ccc4c(c3)OCO4)CN2CC(=O)Nc2c(CC)cccc2CC)cc1", "read-out": "cell-free assay", "method": "competition with immobilised ligand", "tested at": "1 µM", "remaining binding": "97%"}
{"SMILES": "CCN1CCN(Cc2ccc(C(=O)Nc3ccc(C)c(Oc4ccc5c(c4)CC(=O)N5)c3)cc2C(F)(F)F)CC1", "read-out": "binding", "method": "competition with immobilised ligand", "tested at": "1 µM", "remaining binding": "100%"}
